Most compounds without a hit are left out; they make up all but 2.1% or so of the library.
EP2 mod = modulates human prostaglandin E2 receptor EP2 signaling; induction, % at 25 µM; AID 940; P43116; 0.83% of 260,000 active; EP2-expressing cells, cAMP HTRF FRET, PGE2 co-stimulation;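 active = compounds whose cAMP rise, as percent of the full-agonist control response, exceeds 60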;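 note: rat C6 glioma line stably carrying human EP2 under a CMV promoter; the protocol text gives 20 µM as final concentration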
Thrombin inh = blocks human thrombin protease activity; P00734; alpha-thrombin, Boc-VPR-AMC fluorogenic substrate cleavage; inhibition, % at 5 µM; 0.26% of 220,000 active; AID 1046;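 active = inhibition at or above 40%; inactive = inhibition below 40%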
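System – human alpha-thrombin · Medium – pH 7.5 Tris (50 mM) with NaCl 150 mM, Tween 20 0.05% · Compound – single-point dosing at 5 µM, 0.2% DMSO · Incubation – enzyme reaction carried out at room temperature · Technique – fluorescence of released AMC, ex 355 nm, em 460 nm · Read-out basis – % inhibition of thrombin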
EP2 antag = blocks the human prostaglandin E2 receptor EP2; AID 1422; inhibition, % at 25 µM; 0.52% of 260,000 active; C6 glioma cells expressing human EP2, cAMP TR-FRET; cells stimulated with saturating PGE2;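 active = percent inhibition above 40 after rounding to a whole number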;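 note: rat C6 glioma host cells with rolipram phosphodiesterase inhibitor present; the protocol text gives 20 µM as final concentration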
hK5 inh = inhibitors of human kallikrein 5. Q9Y337. recombinant hK5, fluorogenic AMC substrate cleavage. inhibition, % at 5 µM. 0.59% of 210,000 active. AID 873;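 active = inhibition of 40% or more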
FXIIa inh = inhibitors of human coagulation factor XIIa. P00748. purified FXIIa, Boc-QGR-AMC fluorogenic substrate, 2 h. inhibition, % at 5 µM. 0.3% of 220,000 active. AID 800; in the data active = inhibition above about 40%
FXIa inh = inhibitors of human coagulation factor XIa; P03951; purified FXIa, Boc-Glu-Ala-Arg-AMC fluorogenic substrate; inhibition, % at 5 µM; 0.14% of 220,000 active;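 active = inhibition of at least 40%; inactive = inhibition below 40%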;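 note: fluorescence of freed AMC excited at 355 nm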
Target sequence (P03951 19-387 limits assumed): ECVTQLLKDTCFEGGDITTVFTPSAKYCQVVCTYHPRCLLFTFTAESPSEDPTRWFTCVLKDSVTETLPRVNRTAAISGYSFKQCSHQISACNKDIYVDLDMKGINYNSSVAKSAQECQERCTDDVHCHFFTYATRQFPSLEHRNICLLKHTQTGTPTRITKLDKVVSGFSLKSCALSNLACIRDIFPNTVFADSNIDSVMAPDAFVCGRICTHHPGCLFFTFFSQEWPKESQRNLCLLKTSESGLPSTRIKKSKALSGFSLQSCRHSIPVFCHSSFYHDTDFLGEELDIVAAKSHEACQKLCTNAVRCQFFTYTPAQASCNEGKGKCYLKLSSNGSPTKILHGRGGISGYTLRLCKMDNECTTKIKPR
Target sequence (P03951 388-625 limits assumed): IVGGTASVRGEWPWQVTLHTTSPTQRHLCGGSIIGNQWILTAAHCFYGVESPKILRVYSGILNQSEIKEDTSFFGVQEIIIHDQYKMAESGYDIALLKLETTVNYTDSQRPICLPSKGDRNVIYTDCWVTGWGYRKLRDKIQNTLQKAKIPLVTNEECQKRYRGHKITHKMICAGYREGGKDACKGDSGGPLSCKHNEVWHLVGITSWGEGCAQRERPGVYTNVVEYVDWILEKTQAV
Numbers stand for hits; n = inactive; x = no result shown; ! = repeats disagree.

SMILES | EP2 mod | Thrombin inh | EP2 antag | hK5 inh | FXIIa inh | FXIa inh
CCCN(CCC)S(=O)(=O)c1ccc(C(=O)NNc2nc(-c3ccccc3)c3cc(Br)ccc3n2)cc1 | n | n | n | n | n | 66
CCC(CC)C(=O)Nc1nnc(Cc2ccc(OC)c(OC)c2)s1 | n | x | n | x | x | x
COc1cc(C(=O)O/N=C2\C=CC(=O)C(C)=C2)cc(OC)c1OC | n | n | n | n | 96 | n
CCc1ccc[n+](-c2[nH]c(=O)sc2/C=N/N=C(\N)[O-])c1 | n | n | n | n | n | 42
O=P(O)(CCP(=O)(O)c1ccccc1)c1ccccc1 | n | x | n | x | x | x
Oc1ccccc1-c1nc(/C=C/c2ccccc2)nn1-c1ccccc1 | n | n | n | n | n | n
COc1cc(OC)cc(C(=O)/C=C2\Sc3ccccc3N2C)c1 | n | n | n | x | n | n
Oc1ccc([C@H]2Oc3cc(O)cc(O)c3C[C@H]2O)cc1 | n | x | n | x | x | x
COc1cc(C)c(C(=O)CCC(=O)NC2CCCOC2)cc1C (stereo unspecified) | n | x | n | x | x | x
COC(=O)CSc1nnc(-c2ccccc2OC)n1-c1ccc(C)cc1 | n | 46 | n | 43 | n | n
COc1cc(NC(=O)c2cnc(N)s2)cc(C(=O)Nc2cccc(C(F)(F)F)c2)c1 | n | n | 52.6 | n | n | n
COc1ccc(C(=O)c2coc3ccc(O)c(CN4CCCCC4)c23)cc1 | n | n | n | 47.9 | n | n
CCc1nc2ccccc2c(C(=O)O)c1C | n | n | n | n | n | n
Cn1cc(-c2nnc(-c3ccccc3)o2)c2ccccc21 | n | n | n | 87 | n | n
CCc1ccc(C(=O)COC(=O)CNC(=O)c2ccc(N3C(=O)c4ccccc4C3=O)cc2)cc1 | n | n | n | 43.7 | n | n
O=C(O)CSc1ncnc2c1oc1ccccc12 | n | n | n | n | n | n
CCOC(=O)c1c(NC(=O)CSc2nnc(-c3cccnc3)o2)sc(C(C)=O)c1C | n | n | n | 48.4 | n | n
COc1ccc(C(=O)CSc2nc3ncccc3[nH]2)cc1OC | n | n | n | n | 102 | n
CCOC(=O)c1c(NC(=O)C2CC2)sc(C)c1CC | n | n | n | n | n | n
COc1ccccc1NC(=O)CN1CCN(Cc2ccccc2)CC1 | n | n | n | n | n | n
CCOC(=O)CCCCC(=O)c1[nH]c(=O)[nH]c1C[n+]1ccccc1 | n | n | n | n | n | n
O=c1cc(-c2ccc(Cl)cc2)oc2ccc(Cl)cc12 | n | x | n | x | x | x
NS(=O)(=O)c1ccc(Cl)cc1[N+](=O)[O-] | n | n | n | n | 46 | 41
Oc1ccc(NC(=S)N=Nc2c(O)[nH]c3ccc(Br)cc23)cc1 | n | n | 46.4 | n | n | n
CC(=O)CSc1nc(N)c(C#N)c(-c2cccs2)c1C#N | n | n | n | n | n | n
SMILES | EP2 mod | Thrombin inh | EP2 antag | hK5 inh | FXIIa inh | FXIa inh
O=C(NNC1=NCCCCC1)Nc1cccc(Cl)c1 | n | 40.1 | n | n | 41.6 | 46.6
Cn1c2c(c3ccccc31)CCSC2=O | n | n | n | n | 71 | n
Cn1c(=O)c2c(nc(NCc3ccccc3)n2Cc2ccc(F)cc2)n(C)c1=O | 64 | n | n | n | n | n
COc1cccc(-c2nc3ccccc3c(=O)o2)c1 | n | 64.8 | n | n | n | n
FC(F)(F)c1ccc(N=Cc2sc(N3CCOCC3)nc2-c2ccccc2)cc1 | n | n | 46 | n | n | n
Cc1ccc(S(=O)(=O)c2c(C)cc(C)nc2Cl)cc1 | n | n | n | n | n | n
CCCCOC(=O)n1ccc(C(=O)Nc2ccccc2OC)n1 | n | 44.7 | n | n | n | n
Cc1ccsc1/C=N/NC(=O)c1ccc2c(c1)OCCO2 | n | n | n | n | 46 | n
Cn1ccc2cc(NS(=O)(=O)c3ccc4[nH]c(=O)[nH]c(=O)c4c3)ccc21 | n | x | n | x | x | x
CC(C)Oc1ccc(N2CC(C(=O)NC3=NCCS3)CC2=O)cc1 (stereo unspecified) | n | 41 | n | n | n | n
COc1ccccc1NS(=O)(=O)c1ccc(O)c(C(=O)OCC(=O)c2ccc(Cl)cc2Cl)c1 | n | n | n | n | n | 49.2
COc1ccc(C(=O)ON=C2C=C(C)C(=O)C(C)=C2)cc1 | n | n | n | n | 68 | n
CC1=CC(=NOC(=O)c2cccc([N+](=O)[O-])c2)C=C(C)C1=O | n | n | n | n | n | n
COc1ccc(-c2noc(CN(C)S(=O)(=O)c3ccccc3)n2)cc1OC | x | x | n | x | x | x
CCOC(=O)C(=CNc1ccc(C(F)(F)F)cc1Cl)C(=O)OCC | 68.6 | n | n | n | n | n
CC1CCCN(C(c2cccc(C(F)(F)F)c2)c2nnnn2C2CCCC2)C1 (stereo unspecified) | n | x | n | x | x | x
CSc1nc(SCC(=O)O)c2c3c(sc2n1)COC(C)(C)C3 | n | n | n | n | 52.0 | n
O=C(NC1CCN(S(=O)(=O)c2ccccc2F)CC1)C1CCCCC1 | n | x | n | x | x | x
O=C(CSc1nnnn1-c1cccc2c1CCCC2)NCc1cccs1 | n | x | n | x | x | x
CC(=O)Nc1ccc(S(=O)(=O)N(Cc2ccccc2)c2ccccc2F)cc1 | 64.2 | n | n | n | n | n
CCn1ncc(C(=O)N2CCc3c(nc(N4CCCC4)[nH]c3=O)C2)c1C | n | x | n | x | x | x
O=C(O)c1cc2ccccc2c(S(=O)(=O)O)c1O | n | x | n | x | x | x
O=C(O)[C@H]1CCCC[C@@H]1c1c2ccc(=O)c(O)c-2oc2c(O)c(O)ccc12 | n | x | 42 | x | x | x
CC(=O)C1=C(O)C(=O)N(CCc2c[nH]c3ccccc23)C1c1ccccn1 (stereo unspecified) | n | x | n | x | x | x
Cc1cc(F)ccc1NCc1cccnc1 | n | n | n | n | n | n
SMILES | EP2 mod | Thrombin inh | EP2 antag | hK5 inh | FXIIa inh | FXIa inh
COCCN1C(=O)C(=O)/C(=C(\O)c2ccc(Cl)cc2)C1c1ccc(OC)c(OC)c1 (stereo unspecified) | n | x | n | x | x | x
NCCC1([N+](=O)[O-])CCNCC1 | n | x | 50.2 | x | x | x
N#Cc1nc(COc2ccc(Br)cc2)oc1NCCN1CCOCC1 | n | n | n | 45.3 | n | n
CSc1ccccc1NC(=O)CN(c1cccc(C)c1)S(C)(=O)=O | n | n | n | n | n | n
COc1ccc(C(=O)N/N=C/c2cc3ccccc3[nH]c2=O)cc1 | n | n | n | n | 60 | 52
O=C(OC(C(=O)NC1CCCCC1)c1cccnc1)C1=Cc2ccccc2OC1 (stereo unspecified) | n | x | n | x | x | x
CN(C)Cc1ccc(F)cc1Sc1ccc(Cl)cc1Cl | 61.5 | n | n | n | n | n
COc1ccc2c(c1)c1nc3ccccc3nc1n2CCCN1C(=O)c2ccccc2C1=O | n | n | n | n | n | n
Nc1ccc(S(=O)(=O)c2cccc(N)c2)cc1 | n | n | n | n | n | n
COc1cccc(/C=N/NC(=O)c2[nH]c(C)c(C(=O)N/N=C/c3cccc(OC)c3O)c2C)c1O | n | n | n | n | n | 40
Nc1nc(-c2ccccc2)c(-c2ccccc2)o1 | n | n | n | n | n | n
Cc1ccc(C(=O)CSc2nc(C)cc(C)c2C(N)=O)cc1 | n | 104 | n | 49 | n | n

Screening data deposited in PubChem BioAssay by several laboratories.
